Data set [1] is described as follows: folding enthalpy; higher = less favourable; fluorescence melt of hairpins on a sequencing array, two-state fit. To be noted: sodium 0.088 M. The method in brief: (§1)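 In 50 mM Na-HEPES pH 8.0 containing 25 mM NaCl, hairpins from the library on a sequenced MiSeq flow cell were imaged for Cy3 fluorescence at 2.5 °C steps up to 60 °C, with Cy3 and quencher oligos annealed. After normalisation to pre-quench Cy3 and to control constructs, two-state fits with bootstrapping gave melting temperature and folding enthalpy. Four replicates were combined by inverse-variance weighting, and fitted temperatures were shifted up by 9.35 °C to match UV melts.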

Data set [2] is described as follows: melting temperature; fluorescence melt of hairpins on a sequencing array, two-state fit, raised by 9.35 °C to match UV melts. The settings on record: sodium 0.088 M. The method in brief: as §1

On to GATCACAGTGTGATC ((((((...)))))), for which the folding enthalpy in data set [1] was -39.9 kcal/mol. For the same sequence, the Tm in data set [2] turned out to be 56.6 °C.

Turning to GATCACATCTGTGATC ((((((....)))))), the folding enthalpy in data set [1] is -38.7 kcal/mol. In data set [2], the Tm amounted to 57.9 °C.

Take GATCACATTTGTGATC ((((((....)))))): the folding enthalpy in data set [1] is -40.8 kcal/mol. For the same sequence, the Tm in data set [2] is 59.3 °C.

For the sequence GATCACCACCGTGATC ((((((....)))))), the folding enthalpy in data set [1] is -37.3 kcal/mol. Further, in data set [2], the Tm was determined as 55.5 °C.

In the case of GATCACCATAGTGATC ((((((....)))))), the folding enthalpy in data set [1] was -42.2 kcal/mol. Moreover, the Tm in data set [2] came to 58.5 °C.

On to GATCACCCGGGTGATC ((((((....)))))), for which the folding enthalpy in data set [1] was -51.9 kcal/mol. Moreover, in data set [2], the Tm came out at 59 °C.

Take GATCACCCTGGTGATC ((((((....)))))): the folding enthalpy in data set [1] is -41.1 kcal/mol. The Tm in data set [2] was 64.1 °C.

For the sequence GATCACCGAAAGGTAATC (((.(((....))).))), the folding enthalpy in data set [1] is -20.9 kcal/mol. Further, the Tm in data set [2] was 39.5 °C.

Consider GATCACCGATGTGATC ((((((....)))))), for which the folding enthalpy in data set [1] was -30.1 kcal/mol. For the same sequence, the Tm in data set [2] amounted to 54.6 °C.

As for GATCACCGGCGTGATC ((((((....)))))), the folding enthalpy in data set [1] is -37.7 kcal/mol. In data set [2], the Tm was found to be 54.7 °C.

Turning to GATCACCGGGGTGATC ((((((....)))))), the folding enthalpy in data set [1] was -46.5 kcal/mol. Besides, in data set [2], the Tm turned out to be 62.7 °C.

GATCACCGTCGTGATC ((((((....)))))): in data set [1], the folding enthalpy is -39 kcal/mol. For the same sequence, the Tm in data set [2] came out at 55.2 °C.

Regarding GATCACCTAAGTGATC ((((((....)))))), in data set [1], the folding enthalpy is -38.9 kcal/mol. The Tm in data set [2] turned out to be 56.4 °C.

For the sequence GATCACCTAGGTGATC ((((((....)))))), in data set [1], the folding enthalpy is -41.5 kcal/mol. Moreover, in data set [2], the Tm amounted to 59.7 °C.

GATCACCTCTGTGATC ((((((....)))))): the folding enthalpy in data set [1] is -42.2 kcal/mol. Moreover, in data set [2], the Tm worked out at 55 °C.

With GATCACCTTCGTGATC ((((((....)))))), the folding enthalpy in data set [1] was -48.5 kcal/mol. For the same sequence, in data set [2], the Tm was 56.7 °C.

Take GATCACCTTTGTGATC ((((((....)))))): the folding enthalpy in data set [1] was -42.4 kcal/mol. Further, the Tm in data set [2] stood at 55 °C.

Take GATCACGAAAGTGCATC ((((((....))).))): the folding enthalpy in data set [1] is -21.4 kcal/mol. Besides, the Tm in data set [2] amounted to 42.8 °C.

As to GATCACGAAAGTGTAATC ((((((....)))..))), in data set [1], the folding enthalpy is -10.3 kcal/mol. In data set [2], the Tm came to 30.1 °C.

GATCACGAATGTGATC ((((((....)))))): the folding enthalpy in data set [1] is -37.5 kcal/mol. The Tm in data set [2] stood at 67.7 °C.

Consider GATCACGACGGTGATC ((((((....)))))), for which, in data set [1], the folding enthalpy was -37.8 kcal/mol. Moreover, in data set [2], the Tm came to 59.8 °C.

In the case of GATCACGACTGTGATC ((((((....)))))), the folding enthalpy in data set [1] was -37.1 kcal/mol. In addition, the Tm in data set [2] was 64 °C.

As to GATCACGATTGTGATC ((((((....)))))), the folding enthalpy in data set [1] was -33.2 kcal/mol. Moreover, the Tm in data set [2] turned out to be 56.6 °C.

On to GATCACGCCCGTGATC ((((((....)))))), for which, in data set [1], the folding enthalpy is -39.8 kcal/mol. Further, the Tm in data set [2] stood at 60.6 °C.

For GATCACGGAAACATGATC (((((.(....).))))), the folding enthalpy in data set [1] is -26 kcal/mol. In addition, the Tm in data set [2] came out at 35.4 °C.

As for GATCACGGAAACGTGATC (((((((....))))))), in data set [1], the folding enthalpy is -34.2 kcal/mol. Moreover, in data set [2], the Tm turned out to be 66.2 °C.

In the case of GATCACGGATGTGATC ((((((....)))))), the folding enthalpy in data set [1] is -37.1 kcal/mol. Also, the Tm in data set [2] came out at 67.5 °C.

On to GATCACGGTGGTGATC ((((((....)))))), for which the folding enthalpy in data set [1] is -37.2 kcal/mol. The Tm in data set [2] was found to be 58.3 °C.

GATCACGTAAGTGATC ((((((....)))))): the folding enthalpy in data set [1] was -30.8 kcal/mol. The Tm in data set [2] was determined as 69.3 °C.

As for GATCACGTGAGTGATC ((((((....)))))), the folding enthalpy in data set [1] was -28.4 kcal/mol. The Tm in data set [2] is 69.2 °C.

For the sequence GATCACGTGGGTGATC ((((((....)))))), in data set [1], the folding enthalpy is -39.5 kcal/mol. Moreover, the Tm in data set [2] is 57.1 °C.

On to GATCACTAACGTGATC ((((((....)))))), for which the folding enthalpy in data set [1] is -33.1 kcal/mol. The Tm in data set [2] worked out at 54.9 °C.

As for GATCACTACGGTGATC ((((((....)))))), the folding enthalpy in data set [1] was -37.9 kcal/mol. Moreover, the Tm in data set [2] is 58.7 °C.

With GATCACTCAAGTGATC ((((((....)))))), the folding enthalpy in data set [1] is -49.2 kcal/mol. The Tm in data set [2] amounted to 57 °C.

Take GATCACTCATGTGATC ((((((....)))))): the folding enthalpy in data set [1] is -40.5 kcal/mol. In data set [2], the Tm was 57 °C.

In the case of GATCACTCCTGTGATC ((((((....)))))), the folding enthalpy in data set [1] is -33.9 kcal/mol. Also, the Tm in data set [2] stood at 59.7 °C.

Turning to GATCACTCGCGTGATC ((((((....)))))), the folding enthalpy in data set [1] was -44.5 kcal/mol. The Tm in data set [2] amounted to 57.1 °C.

As to GATCACTGACGTGATC ((((((....)))))), in data set [1], the folding enthalpy was -32 kcal/mol. Moreover, the Tm in data set [2] worked out at 54.3 °C.

For the origin of these results see the array DNA melting data of Ke et al. (doi:10.1101/2024.01.08.574731).
